Data from ChEMBL document CHEMBL2163315, “Synthesis and SAR of geminal substitutions at the C5' carbosugar position of pyrimidine-derived HCV inhibitors” (Bioorg Med Chem Lett, 2012).

Columns and labels:
[1] = Oral bioavailability in cynomolgus monkey at 3 mg/kg; assay type: ADME, organism-based, Macaca fascicularis; conditions: in vivo
[2] = AUC (0 to 24 hrs) in cynomolgus monkey at 3 mg/kg, po; assay type: ADME, organism-based, Macaca fascicularis; set-up: time < 24 hr, dose 3 mg/kg, route oral; conditions: plasma
Summary of the method: (§1)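 Oral dosing at 3 mpk to dog and monkey. Plasma exposure monitored over 0–24 h.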

[3] = Oral bioavailability in dog at 3 mg/kg; assay type: ADME, organism-based, Canis lupus familiaris; conditions: in vivo
[4] = AUC (0 to 24 hrs) in dog at 3 mg/kg, po; assay type: ADME, organism-based, Canis lupus familiaris; set-up: time < 24 hr, dose 3 mg/kg, route oral; conditions: plasma; summary of the method: as §1
[5] = Oral bioavailability in rat at 10 mg/kg; assay type: ADME, organism-based; conditions: in vivo
[6] = AUC (0 to 24 hrs) in rat at 10 mg/kg, po; assay type: ADME, organism-based; set-up: time < 24 hr, dose 10 mg/kg, route oral; conditions: plasma
Summary of the method: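 Oral dosing to rats at 10 mpk. Plasma exposure monitored over 0–24 h.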

[7] = Cytotoxicity against human hepatoma cells assessed as inhibition of [methyl-14C]thymidine incorporation in DNA after 3 days by scintillation proximity assay; assay type: cell-based; conditions: for CC50 at 72 h: human hepatoma cells
Summary of the method: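 Replicon cells seeded in scintillating microplates one day before treatment. Various inhibitor concentrations added in triplicate together with [methyl-14C]-thymidine (final 0.5 µCi/mL media) and incubated three days. Incorporated label read by scintillation proximity counting. DNA CC50 is the concentration giving 50% inhibition of thymidine incorporation relative to vehicle-treated cells.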

[8] = Cytotoxicity against human hepatoma cells assessed as effect on cellular GAPDH RNA level; assay type: cell-based
[9] = Cytotoxicity against human hepatoma cells after 3 days by MTS assay; assay type: cell-based
Summary of the method: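 Replicon cells treated the same way as in the replicon activity assay (DMSO vehicle, 10% FBS, 3 days). Viability read three days post dosing by MTS (CellTiter 96 Aqueous One). CC50 is the concentration giving 50% inhibition relative to vehicle-treated cells.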

Hepatitis C virus = assay: Antiviral activity against Hepatitis C virus genotype 1b Con1 infected in human hepatoma cells assessed as inhibition of viral RNA replication by subgenomic replicon assay; assay type: functional, organism-based, Hepacivirus hominis; conditions: genotype 1b Con 1
Summary of the method: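 Subgenomic 1b-Con1 replicon cells seeded at 5000 cells/well one day before dosing. Compound in DMSO added as 10 serial twofold dilutions in triplicate (final 0.5% DMSO, 10% FBS). Cells harvested three days post dosing. Replicon RNA quantified by real-time RT-PCR (Taqman), normalised to GAPDH RNA as endogenous control. EC50 calculated from the dose-response.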

[10] = Drug uptake in rat liver at 10 mg/kg, po after 6 hrs; assay type: ADME, organism-based; set-up: dose 10 mg/kg, route oral; conditions: read-out: Drug uptake
Summary of the method: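 Rats dosed orally at 10 mpk. Compound concentration in liver measured at 6 h.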

[11] = AUC (0 to 6 hrs) in rat at 10 mg/kg, po; assay type: ADME, organism-based; set-up: time < 6 hr, dose 10 mg/kg, route oral; conditions: plasma
Summary of the method: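 Single oral dose of 10 mpk given to rats, as HCl salt. Plasma exposure expressed as AUC over 0–6 h.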

bioavailability [1] | AUC(0-t) at 24 h [2] | bioavailability [3] | AUC(0-t) at 24 h [4] | bioavailability [5] | AUC(0-t) at 24 h [6] | EC50 (Hepatitis C virus) | concentration at 6 h [10] | AUC(0-t) at 6 h [11] | SMILES | CC50 at 72 h [7] | CC50 [8] | CC50 at 72 h [9] | CC25 ([7]; 72 h)
46% | 3.7 µM·h | 18% | 0.9 µM·h | 49% | 16 µM·h | 0.02 µM | 1900 ng/g | – | COCCNc1nc(C)c(-c2nc3c(C)nccc3s2)c(N[C@@H]2C[C@H](C(C)(C)O)[C@@H](O)[C@H]2O)n1 | 7 µM | > 25 µM | > 25 µM | –
4% | 0.5 µM·h | 32% | 2.1 µM·h | 54% | 19 µM·h | 0.02 µM | 13700 ng/g | – | Cc1nc(N[C@H](C)C2CC2)nc(N[C@@H]2C[C@H](C(C)(C)O)[C@@H](O)[C@H]2O)c1-c1nc2c(C)nccc2s1 | > 25 µM | > 25 µM | > 25 µM | –
– | – | – | – | – | – | 0.09 µM | – | – | Cc1nc(N(C)CC2CC2)nc(N[C@@H]2C[C@H](C(C)(C)O)[C@@H](O)[C@H]2O)c1-c1nc2c(C)nccc2s1 | – | > 25 µM | 23 µM | –
– | – | – | – | – | – | 0.05 µM | – | 58 µM·h | Cc1nc(NC2CC2)nc(N[C@@H]2C[C@H](C(C)(C)O)[C@@H](O)[C@H]2O)c1-c1nc2c(C)nccc2s1 | – | > 6 µM | > 6 µM | –
6% | 0.3 µM·h | 66% | 4.9 µM·h | 39% | 10 µM·h | 0.02 µM | 9500 ng/g | – | Cc1nc(NCC2CC2)nc(N[C@@H]2C[C@H](C(C)(C)O)[C@@H](O)[C@H]2O)c1-c1nc2c(C)nccc2s1 | 25 µM | > 25 µM | > 25 µM | –
– | – | – | – | – | – | 0.005 µM | – | 10 µM·h | CCC(O)(CC)[C@H]1C[C@@H](Nc2nc(NCC3CC3)nc(C)c2-c2nc3c(C)nccc3s2)[C@H](O)[C@@H]1O | – | > 6 µM | > 6 µM | –
– | – | – | – | – | – | 0.008 µM | – | 1.6 µM·h | CSCCNc1nc(C)c(-c2nc3c(C)nccc3s2)c(N[C@@H]2C[C@H](C(C)(C)O)[C@@H](O)[C@H]2O)n1 | – | > 25 µM | > 25 µM | –
– | – | – | – | – | – | 0.04 µM | – | – | Cc1nc(N)nc(N[C@@H]2C[C@H](C(C)(C)O)[C@@H](O)[C@H]2O)c1-c1nc2c(C)nccc2s1 | – | 4 µM | 6 µM | –
– | – | – | – | – | – | 0.13 µM | – | – | Cc1nc(NCCN(C)C)nc(N[C@@H]2C[C@H](C(C)(C)O)[C@@H](O)[C@H]2O)c1-c1nc2c(C)nccc2s1 | – | 7 µM | 12 µM | –

More lines, now with the values behind:

SMILES | bioavailability [1] | AUC(0-t) at 24 h [2] | bioavailability [3] | AUC(0-t) at 24 h [4] | bioavailability [5] | AUC(0-t) at 24 h [6] | EC50 (Hepatitis C virus) | concentration at 6 h [10] | AUC(0-t) at 6 h [11] | CC50 at 72 h [7] | CC50 [8] | CC50 at 72 h [9] | CC25 ([7]; 72 h)
Cc1nc(NCC(F)(F)F)nc(N[C@@H]2C[C@H](C(C)(C)O)[C@@H](O)[C@H]2O)c1-c1nc2c(C)nccc2s1 | – | – | – | – | – | – | 0.01 µM | – | 1.8 µM·h | – | 20 µM | > 12 µM | –
Cc1nc(NCC2CC2)nc(N[C@@H]2C[C@H]([C@H](C)O)[C@@H](O)[C@H]2O)c1-c1nc2cnccc2s1.Cl | – | – | – | – | – | – | 0.02 µM | – | 1.3 µM·h | – | 18 µM | 13 µM | –
COCC1(CNc2nc(C)c(-c3nc4c(C)nccc4s3)c(N[C@@H]3C[C@H](C(C)(C)O)[C@@H](O)[C@H]3O)n2)CC1 | – | – | – | – | – | – | 0.02 µM | – | 0.7 µM·h | – | > 25 µM | > 25 µM | –
Cc1nc(NCC2CC2)nc(N[C@@H]2C[C@H](C3(O)CC3)[C@@H](O)[C@H]2O)c1-c1nc2c(C)nccc2s1 | – | – | – | – | – | – | 0.004 µM | – | 1.6 µM·h | – | > 25 µM | > 25 µM | –
COCCNc1nc(C)c(-c2nc3c(C)nccc3s2)c(N[C@@H]2C[C@H](C3(O)CC3)[C@@H](O)[C@H]2O)n1 | – | – | – | – | – | – | 0.007 µM | – | 3.9 µM·h | – | > 25 µM | 13 µM | –
CO[C@H](C)CNc1nc(C)c(-c2nc3c(C)nccc3s2)c(N[C@@H]2C[C@H](C(C)(C)O)[C@@H](O)[C@H]2O)n1 | 45% | 13 µM·h | 56% | 3.2 µM·h | 58% | 6.7 µM·h | 0.02 µM | 1300 ng/g | – | 25 µM | > 25 µM | > 25 µM | –
CCOCCNc1nc(C)c(-c2nc3c(C)nccc3s2)c(N[C@@H]2C[C@H](C(O)(COC)COC)[C@@H](O)[C@H]2O)n1 | – | – | – | – | – | – | 0.003 µM | – | – | – | > 12 µM | 6 µM | –
Cc1nc(NCC2CC2)nc(N[C@@H]2C[C@H](C(C)(C)O)[C@@H](O)[C@H]2O)c1-c1nc2cnccc2s1.Cl | – | – | – | – | – | – | 0.02 µM | – | 8.5 µM·h | – | > 12 µM | > 12 µM | –
Cc1nc(N[C@H](C)C2CC2)nc(N[C@@H]2C[C@H](C(C)(C)O)[C@@H](O)[C@H]2O)c1-c1nc2cnccc2s1 | – | – | – | – | – | – | 0.03 µM | – | 11 µM·h | – | > 25 µM | 25 µM | –
Cc1nc(NCc2c(F)cc(F)cc2F)nc(N[C@@H]2C[C@H](C(C)(C)O)[C@@H](O)[C@H]2O)c1-c1nc2c(C)nccc2s1 | – | – | – | – | – | – | 0.004 µM | – | 0.4 µM·h | – | > 25 µM | > 25 µM | –
CCC(O)(CC)[C@H]1C[C@@H](Nc2nc(NCCOC)nc(C)c2-c2nc3c(C)nccc3s2)[C@H](O)[C@@H]1O | – | – | – | – | – | – | 0.01 µM | – | 1.4 µM·h | – | > 25 µM | > 25 µM | –
Cc1nc(NCCN2CCOCC2)nc(N[C@@H]2C[C@H](C(C)(C)O)[C@@H](O)[C@H]2O)c1-c1nc2c(C)nccc2s1 | – | – | – | – | – | – | 0.02 µM | – | 0.2 µM·h | – | > 25 µM | > 25 µM | –
Cc1nc(N[C@H](C)c2ccc(OC(F)(F)F)cc2)nc(N[C@@H]2C[C@H](C(C)(C)O)[C@@H](O)[C@H]2O)c1-c1nc2c(C)nccc2s1 | – | – | – | – | – | – | 0.18 µM | – | 1.2 µM·h | – | > 25 µM | > 25 µM | –
COCC(O)(COC)[C@H]1C[C@@H](Nc2nc(NCC3CC3)nc(C)c2-c2nc3c(C)nccc3s2)[C@H](O)[C@@H]1O | – | – | – | – | – | – | 0.002 µM | – | – | 4 µM | > 6 µM | > 6 µM | –
COC[C@@H](C)Nc1nc(C)c(-c2nc3c(C)nccc3s2)c(N[C@@H]2C[C@H](C(C)(C)O)[C@@H](O)[C@H]2O)n1 | 50% | 10 µM·h | 50% | 4.2 µM·h | 81% | 18 µM·h | 0.02 µM | 900 ng/g | – | 25 µM | > 3 µM | > 3 µM | –
COCCNc1nc(C)c(-c2nc3cnccc3s2)c(N[C@@H]2C[C@H](C(C)(C)O)[C@@H](O)[C@H]2O)n1 | – | – | – | – | – | – | 0.05 µM | – | 1.3 µM·h | – | > 25 µM | > 25 µM | –
Cc1nc(NCC2CCCCO2)nc(N[C@@H]2C[C@H](C(C)(C)O)[C@@H](O)[C@H]2O)c1-c1nc2c(C)nccc2s1 (stereo partly drawn) | – | – | – | – | – | – | 0.004 µM | 1800 ng/g | 9.9 µM·h | – | > 25 µM | > 25 µM | 3 µM
Cc1nc(NCC2CC2)nc(N[C@@H]2C[C@H](CO)[C@@H](O)[C@H]2O)c1-c1nc2cnccc2s1 | – | – | – | – | – | – | – | – | – | – | 3 µM | – | –
